Rad51 HR inh: human RAD51 strand exchange inhibitors, primary screen, biochemical, fluorescence. AID 1385, 2008. 0.085% of 200,000 active. inhibition, % at 10 µM. hRad51 DNA strand exchange, fluorescence dequenching. DNA repair protein RAD51 homolog 1 (Homo sapiens), Q06609;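 active means inhibition above 40% at the single screening dose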;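 further: 0% = DMSO control wells and 100% = blanks with heterologous ssDNA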
Target sequence (Q06609 whole entry, looked up): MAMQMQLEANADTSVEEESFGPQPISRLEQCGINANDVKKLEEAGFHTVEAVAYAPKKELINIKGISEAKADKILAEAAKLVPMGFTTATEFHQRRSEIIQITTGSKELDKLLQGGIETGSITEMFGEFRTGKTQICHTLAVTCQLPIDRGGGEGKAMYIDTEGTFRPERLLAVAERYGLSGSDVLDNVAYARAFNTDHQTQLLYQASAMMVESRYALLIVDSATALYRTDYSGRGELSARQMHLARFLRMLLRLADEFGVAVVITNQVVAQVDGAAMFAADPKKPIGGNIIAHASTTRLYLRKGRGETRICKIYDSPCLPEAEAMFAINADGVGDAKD
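Test system – preformed human Rad51 ssDNA filaments · Reagent – Donor/quencher-labelled 47-bp dsDNA substrate · Incubation – 37 °C 15-min filament assembly, 30-min compound preincubation, 15-min exchange · Signal – FRET fluorescence dequenching, excitation 485 nm, emission 520 nm · Read-out – percent inhibition from fluorescence, normalised to plate control and blank means · Benchmarks – plate control and blank wells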
PMI activator: activators of human PMI, primary screen, biochemical, fluorescence intensity, near-Km mannose 6-phosphate; 0.005% of 190,000 active; Mannose-6-phosphate isomerase (Homo sapiens), P34949; purified human PMI, coupled resazurin fluorescence, 20 min; active compounds read high; 1 = vehicle control, 0 substrate-free wells; activation factor at 20 µM;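 active means activation factor of 2 or more at 20 µM, relative to plate controls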
PMI act satM6P: human PMI activators, high substrate, primary screen, biochemical, fluorescence intensity, near-saturating mannose 6-phosphate | Mannose-6-phosphate isomerase (Homo sapiens), P34949 | coupled PMI enzyme assay, resazurin fluorescence, 20 min; active compounds read high; 1 = untreated enzyme, 0 = substrate-free blank | activation factor at 20 µM | 0.34% of 190,000 active | AID 1216, 2008;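 active means activation factor of 2 or more at 20 µM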
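Technique: Diaphorase-driven resazurin-to-resorufin fluorescence, excitation 544, emission 590 nm | Assay system: Human PMI in coupled enzyme assay | Times: Enzyme reaction with compound 20 min at room temperature | Medium: HEPES-buffered pH 7.4 with magnesium and detergent | Reagent: Mannose-6-phosphate 1.0 mM (near-saturating) plus 0.22 mM NADP+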
WT yeast gro inh: growth inhibition of WT strain, primary screen, mitochondrial fusion inhibitor project, WT and mutant strains, chemical genetic | mitochondrial fusion phenotypic screen | inhibition, % at 10 µM | 2.1% of 190,000 active; in the data active means inhibition above about 58%; tested in S. cerevisiae
Calpain2 inh: inhibitors of pig calpain II, primary screen, biochemical, fluorogenic peptide substrate, 1536-well; purified calpain II, 30 min; inhibition, % at 16 µM; 0.37% of 220,000 active; AID 1236, 2008;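 active means inhibition above about 50%, limit read from the data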
Lmaj promast: Leishmania major promastigote growth inhibition, primary screen; Leishmania major promastigotes, resazurin fluorescence viability; 9% of 200,000 active; inhibition, % at 10 µM; in the data active means inhibition above about 50%;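 further: promastigotes grown with compound for 44 hours at 28 °C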
* = called active by the depositor; x = no result shown. This is a sample that favours compounds with a hit; in the whole collection about 9.8% have one here.

SMILES	Rad51 HR inh	PMI activator	PMI act satM6P	WT yeast gro inh	Calpain2 inh	Lmaj promast
O=C1c2ccccc2C(=O)c2c1ncn2-c1ccccc1	-8	0.8	0.4	2	-3	55*
COCCOC(=O)c1c(NC(=O)CN2CCCc3ccccc32)sc(C(N)=O)c1C	-13	0.8	0.9	5	-34	22
COc1ccc(-c2noc(-c3ccccc3C(=O)Nc3cccnc3)n2)cc1OC	6	0.9	1	4	-19	71*
O=C(O)C(CC1CCCCC1)N1CCS(=O)(=O)CC1 (stereo not drawn)	-7	1.2	1.1	6	31	-7
CN(CCOC(=O)CN1C(=O)c2ccccc2C1=O)C1=NS(=O)(=O)c2ccccc21	6	0.9	0.9	-24	13	5
Cc1nc2ncnn2c(N2CCCC(C(=O)Nc3ccccc3Br)C2)c1C (stereo not drawn)	-4	1.1	1.1	-7	-24	14
Cc1ccc(-n2c(C)cc(/C=N/NC(=O)CN(c3ccc(C)cc3C)S(C)(=O)=O)c2C)cc1	9	0.8	0.9	-7	-232	35
O=C(Nc1cc(Cl)ccc1O)c1cc2n(n1)C(C(F)(F)F)CC(c1ccc3c(c1)OCO3)N2 (stereo not drawn)	16	0.8	0.9	34	-19	84*
Cc1[nH]n(C(C)(C)C)c(=O)c1Sc1ccc(Cl)cc1	5	1.1	1	61*	-9	25
CCOC(=O)C1=C(C)N(CC(C)C)C(=O)C1	4	0.9	0.9	-13	-24	-7
CC1(C)CC(Nc2ccc(Nc3ccccc3)cc2)CC(C)(C)N1	x	x	x	x	9	x
CC(=O)CCc1ccc(OCCCCN2CCC(Cc3ccccc3)CC2)cc1	3	1.1	1	-18	16	94*
CCOc1ccccc1CNCc1ccc(C(=O)O)cc1	32	1.1	1	6	-6	6
Cc1ccc(C)c(N(C(=O)Cc2cccs2)C(C(=O)NC2CCCC2)c2ccc(C)o2)c1 (stereo not drawn)	5	0.9	0.9	5	53*	-2
CCN(CC)C(=O)C1CCCN(Cc2ccccc2)C1 (stereo not drawn)	7	1	1	3	-33	0
CCc1cccc(OCCCn2ccnc2)c1	x	1.1	1.2	11	-13	95*
CC(C)C(NC(=O)OC(C)(C)C)C(=O)NC(CCC(=O)OCc1ccccc1)C(N)=O (stereo not drawn)	-5	1	1	-3	30	-3
O=C(COC(=O)Cc1ccc(Cl)cc1)Nc1ccccc1-c1ccccc1	8	0.8	0.9	5	19	-3
COc1ccc(NC(=O)CCN2CCN(S(=O)(=O)c3cc(Cl)ccc3Cl)CC2)cc1	5	1	1	8	8	96*
CCc1c(C)nc(Nc2nc(C)c3ccc(OC)cc3n2)[nH]c1=O	-8	1	1	62*	-145	94*
COc1ccc(N(CC(=O)Nc2ccc3c(c2)OCO3)S(=O)(=O)c2ccccc2)c(OC)c1	-15	0.9	0.9	9	-13	71*
Cc1cc(Br)ccc1NC(=O)CNC(=O)CN1C(=O)NC2(CCCCCC2)C1=O	-5	1	1	-6	-8	-5
S=C(NC1CCCCC1)N1CCn2cccc2C1c1cccnc1 (stereo not drawn)	3	1	0.9	10	1	98*
O=S(=O)(NCc1ccco1)c1cnc(Cl)c(Br)c1	-18	1.1	1	-4	-8	8
Cc1nn(C(C)(C)C)c(OC(=O)c2ccc3c(c2)OCO3)c1Sc1ccccc1	-7	0.9	1	75*	-6	8
SMILES	Rad51 HR inh	PMI activator	PMI act satM6P	WT yeast gro inh	Calpain2 inh	Lmaj promast
COC(=O)c1cc(OC)c(OC)cc1NCC(=O)Nc1ccc(OC)c(OC)c1	0	0.9	0.6	-2	-20	53*
COCCCNc1nc2nonc2nc1N(C)CC1CCCN1C (stereo not drawn)	3	1	1	8	21	-4
CN1CCC(N(C)C(=O)c2sc3cc(F)ccc3c2Cl)CC1	-9	1	1	1	9	90*
Cc1[nH]n(-c2nc(-c3ccc(Cl)cc3)cs2)c(=O)c1N=Nc1ccc(O)cc1	-5	1.1	1.1	18	-167	71*
CC(=O)N1CCN(c2ncnc3sc(-c4ccccc4)cc23)CC1	0	1.3	1.1	1	-80	18
Oc1ccc(/C=N/Nc2nc(N3CCCC3)nc(N3CCCC3)n2)cc1O	-3	0.4	0.7	13	-45	3
COc1cccc(C(=O)C2CCCN(Cc3ccc(OC)c(Cn4cncn4)c3)C2)c1 (stereo not drawn)	x	x	x	x	-8	x
O=C(c1ccccc1Cl)N1N=C(c2ccc(Br)cc2)CC1c1nc2ccccc2[nH]1 (stereo not drawn)	4	0.9	1	73*	-123	20
CCN(CC)CCNC(=O)c1c(C)n(-c2ccccc2)c2cc(Br)c(OC)cc12	0	0.9	0.8	20	-23	101*
O=C1OC(c2ccccc2)C2(CCCC2)C(=O)C12CCCC2 (stereo not drawn)	-6	1	1	0	-14	-2
CCO[C@@H]1OC(C(=O)N2CCN(Cc3ccc4c(c3)OCO4)CC2)=C[C@H](c2csc3ccccc23)[C@H]1CCCO	2	0.8	0.8	45	20	72*
COc1ccc(/C=N/N2CCN(C3c4ccccc4-c4ccccc43)CC2)cc1O	0	0.9	0.9	7	0	67*
Cc1ccc(/C=C/C(=O)Nc2sc(C)c(C)c2C(=O)OC(C)C)o1	4	1	1.1	-6	-152	51*
COc1cccc(/C=N/NC(=O)c2ccc([N+](=O)[O-])cc2Cl)c1O	-31	0.9	1.1	-4	13	99*
CCO[C@@H]1OC(C(=O)N2CCN(Cc3ccc4c(c3)OCO4)CC2)=C[C@H](c2ccc3c(c2)OCO3)[C@H]1CCCO	-5	0.9	0.9	4	2	-1
CC(O)CNCCNCc1cccs1 (stereo not drawn)	2	1.1	1	22	-21	-9
Cc1ccc(NC(=O)Cn2cnc3sc(C(=O)NCCN(C)C)c(C)c3c2=O)cc1Cl	0	0.9	1	-7	-12	76*
Cc1ccc(CN2CCN(Cc3ccc(-n4cccn4)cc3C)CC2CCO)cc1 (stereo not drawn)	x	0.9	1	-4	21	21
c1ccc2c(c1)oc1c(NCCCN3CCOCC3)ncnc12	11	0.9	0.9	-9	-15	96*
Cn1c(-c2cccc([N+](=O)[O-])c2)cnc1NCc1cccc([N+](=O)[O-])c1	4	0.9	0.9	-7	0	33
